“And” between values parts separate entries of the source, which are not always exact repeats. Equal entries are not always repeated. The source made the active and inactive calls. The rule behind the calls is not given here.
Assays:
Rattus norvegicus [1] = experiment: The antihypertensive activity as percentage fall in systolic blood pressure in spontaneously hypertensive rats after a period of 3 hr for a dose of 50 mg/kg po
Rattus norvegicus [2] = experiment: Antihypertensive activity as percentage fall in systolic blood pressure in spontaneously hypertensive rats after a period of 4 hr for a dose of 50 mg/kg po; NS=Not significant; assay type: functional, organism-based; parameters: dose 50 mg/kg; conditions: Artery
Method in brief: (§1)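 Male Okamoto-Aoki SHR, trained, in groups of four matched for systolic pressure, with a concurrent vehicle control group. Oral dosing on two consecutive mornings, in water as solution or suspension at 0.1 mL/10 g. On day 2 rats were restrained at 30.0 ± 1.0 °C. Tail-cuff systolic pressure, four traces per rat, read at each hour. Per cent fall versus control; 1-tail t test, p ≤ 0.05.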

Rattus norvegicus [3] = experiment: The antihypertensive activity as percentage fall in systolic blood pressure in spontaneously hypertensive rats after a period of 2 hr for a dose of 50 mg/kg po
Rattus norvegicus [4] = experiment: Antihypertensive activity as percentage fall in systolic blood pressure in spontaneously hypertensive rats after a period of 2 hr for a dose of 50 mg/kg po; NS=Not significant; assay type: functional, organism-based; parameters: dose 50 mg/kg; conditions: Artery
Method in brief: as §1

Rattus norvegicus [5] = experiment: Antihypertensive activity as percentage fall in systolic blood pressure in spontaneously hypertensive rats after a period of 1 hr for a dose of 50 mg/kg po; NS=Not significant; assay type: functional, organism-based; parameters: dose 50 mg/kg; conditions: Artery
Method in brief: as §1

Rattus norvegicus [6] = experiment: Antihypertensive activity as percentage fall in systolic blood pressure in spontaneously hypertensive rats after a period of 3 hr for a dose of 50 mg/kg po; NS=Not significant; assay type: functional, organism-based; parameters: dose 50 mg/kg; conditions: Artery
Method in brief: as §1

[7] = Distribution coefficient between 1-Octanol and phosphate buffer at pH7.4; assay type: physicochemical; conditions: 1-octanol/phosphate buffer, pH 7.4
Method in brief: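 Octanol/buffer distribution measured at pH 7.4 in phosphate with sodium chloride. Either HPLC (0.004 M) or shake flask.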

Rattus norvegicus [8] = experiment: The antihypertensive activity as percentage fall in systolic blood pressure in spontaneously hypertensive rats after a period of 1 hr for a dose of 50 mg/kg po
Rattus norvegicus [9] = experiment: The antihypertensive activity as percentage fall in systolic blood pressure in spontaneously hypertensive rats after a period of 4 hr for a dose of 50 mg/kg po
Rattus norvegicus [10] = experiment: Antihypertensive activity as percentage fall in systolic blood pressure in spontaneously hypertensive rats after a period of 1 hr for a dose of 50 mg/kg; assay type: functional, Artery
Method in brief: (§2)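 Male Okamoto-Aoki SHR, trained, in groups of four matched for mean systolic pressure; one group per run received water vehicle. Oral dosing in water (0.1 mL per 10 g) on two consecutive mornings. After the day-2 dose, rats were restrained at 30.0 ± 1.0 °C. Systolic pressure was read by tail cuff (inflated to 300 mmHg, first pulse) at 1–4 h. % fall is versus the untreated control group, by 1-tail t test (p ≤ 0.05).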

Rattus norvegicus [11] = experiment: Percentage fall in systolic blood pressure in spontaneously hypertensive rats after 2 hr following 50 mg/kg p.o.; assay type: functional, Artery; conditions: route oral, 50 mg/kg
Method in brief: as §2

Rattus norvegicus [12] = experiment: Percentage fall in systolic blood pressure in spontaneously hypertensive rats after 3 h following 50 mg/kg p.o.; assay type: functional, Artery; conditions: route oral
Method in brief: as §2

[13] = molecular target: T1, Adrenergic receptor alpha-2 (Rattus norvegicus, UniProt P22086+P19328+P22909); experiment: Antagonistic potency of compound for Alpha-2 adrenergic receptor; assay type: functional
T1 sequence (P22086 whole entry): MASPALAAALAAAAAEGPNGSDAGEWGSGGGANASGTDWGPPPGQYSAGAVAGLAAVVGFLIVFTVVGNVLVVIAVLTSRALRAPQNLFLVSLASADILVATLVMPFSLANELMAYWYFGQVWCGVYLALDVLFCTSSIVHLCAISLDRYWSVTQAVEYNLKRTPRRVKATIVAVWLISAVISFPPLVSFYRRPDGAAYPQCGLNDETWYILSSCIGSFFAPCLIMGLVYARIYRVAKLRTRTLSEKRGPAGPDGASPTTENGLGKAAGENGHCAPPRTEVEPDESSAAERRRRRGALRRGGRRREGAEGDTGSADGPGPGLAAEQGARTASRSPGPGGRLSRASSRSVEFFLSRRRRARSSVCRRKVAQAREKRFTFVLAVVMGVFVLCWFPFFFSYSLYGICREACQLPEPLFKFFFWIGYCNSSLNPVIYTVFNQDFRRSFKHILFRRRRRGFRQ
T1 sequence (P19328 whole entry): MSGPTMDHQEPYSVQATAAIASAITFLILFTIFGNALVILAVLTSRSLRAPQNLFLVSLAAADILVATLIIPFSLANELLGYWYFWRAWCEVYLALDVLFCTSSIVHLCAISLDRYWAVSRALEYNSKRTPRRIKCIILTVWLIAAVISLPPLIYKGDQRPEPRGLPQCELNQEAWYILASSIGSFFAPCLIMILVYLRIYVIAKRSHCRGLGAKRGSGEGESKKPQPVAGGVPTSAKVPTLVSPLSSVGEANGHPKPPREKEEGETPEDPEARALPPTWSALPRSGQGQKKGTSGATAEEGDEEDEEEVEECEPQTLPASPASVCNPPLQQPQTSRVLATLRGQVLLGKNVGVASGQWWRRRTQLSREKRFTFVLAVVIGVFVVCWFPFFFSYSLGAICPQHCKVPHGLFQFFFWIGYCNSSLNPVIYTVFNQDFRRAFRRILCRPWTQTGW
T1 sequence (P22909 whole entry): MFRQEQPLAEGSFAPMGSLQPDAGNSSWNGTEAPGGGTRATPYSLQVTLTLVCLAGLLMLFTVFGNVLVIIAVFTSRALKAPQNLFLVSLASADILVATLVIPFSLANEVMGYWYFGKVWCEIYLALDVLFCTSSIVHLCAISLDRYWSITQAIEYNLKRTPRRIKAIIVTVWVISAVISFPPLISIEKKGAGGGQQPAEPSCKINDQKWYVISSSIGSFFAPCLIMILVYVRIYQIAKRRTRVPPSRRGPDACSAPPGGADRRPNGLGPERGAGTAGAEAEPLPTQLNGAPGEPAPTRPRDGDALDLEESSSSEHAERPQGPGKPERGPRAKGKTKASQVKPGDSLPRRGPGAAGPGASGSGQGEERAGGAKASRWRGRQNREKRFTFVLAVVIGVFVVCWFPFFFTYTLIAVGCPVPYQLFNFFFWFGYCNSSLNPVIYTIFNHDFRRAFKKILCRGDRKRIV

[14] = molecular target: T2, Adrenergic receptor alpha-1 (Rattus norvegicus, UniProt P15823+P23944+P43140); experiment: Antagonistic potency of compound for Alpha-1 adrenergic receptor; assay type: functional
T2 sequence (P15823 whole entry): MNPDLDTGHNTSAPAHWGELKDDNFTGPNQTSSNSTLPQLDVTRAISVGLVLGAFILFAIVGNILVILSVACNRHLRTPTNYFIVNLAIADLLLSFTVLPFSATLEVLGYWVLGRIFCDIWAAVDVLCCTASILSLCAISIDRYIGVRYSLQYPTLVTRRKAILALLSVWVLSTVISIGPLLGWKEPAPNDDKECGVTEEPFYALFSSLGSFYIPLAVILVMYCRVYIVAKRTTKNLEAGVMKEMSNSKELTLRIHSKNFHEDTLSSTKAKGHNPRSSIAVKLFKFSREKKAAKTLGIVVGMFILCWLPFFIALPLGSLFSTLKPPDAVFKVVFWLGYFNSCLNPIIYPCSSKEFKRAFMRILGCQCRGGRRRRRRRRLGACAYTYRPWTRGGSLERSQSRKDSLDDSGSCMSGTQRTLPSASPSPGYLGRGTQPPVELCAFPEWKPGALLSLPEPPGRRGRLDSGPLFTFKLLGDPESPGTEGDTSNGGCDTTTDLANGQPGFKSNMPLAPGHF
T2 sequence (P23944 whole entry): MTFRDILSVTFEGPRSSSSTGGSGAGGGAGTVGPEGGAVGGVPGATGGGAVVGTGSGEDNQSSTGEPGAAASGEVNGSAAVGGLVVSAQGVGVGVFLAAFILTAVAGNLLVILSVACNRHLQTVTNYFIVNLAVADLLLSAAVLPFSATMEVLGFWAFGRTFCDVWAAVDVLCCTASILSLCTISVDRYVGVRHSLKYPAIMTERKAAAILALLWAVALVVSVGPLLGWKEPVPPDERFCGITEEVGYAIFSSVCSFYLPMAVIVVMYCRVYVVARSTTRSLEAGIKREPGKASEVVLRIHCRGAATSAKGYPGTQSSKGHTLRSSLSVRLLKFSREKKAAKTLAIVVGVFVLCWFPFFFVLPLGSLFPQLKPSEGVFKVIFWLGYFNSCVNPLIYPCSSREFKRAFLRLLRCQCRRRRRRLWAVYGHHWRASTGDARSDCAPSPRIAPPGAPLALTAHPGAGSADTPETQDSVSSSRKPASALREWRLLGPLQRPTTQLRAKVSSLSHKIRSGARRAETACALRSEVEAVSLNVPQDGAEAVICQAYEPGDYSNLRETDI
T2 sequence (P43140 whole entry): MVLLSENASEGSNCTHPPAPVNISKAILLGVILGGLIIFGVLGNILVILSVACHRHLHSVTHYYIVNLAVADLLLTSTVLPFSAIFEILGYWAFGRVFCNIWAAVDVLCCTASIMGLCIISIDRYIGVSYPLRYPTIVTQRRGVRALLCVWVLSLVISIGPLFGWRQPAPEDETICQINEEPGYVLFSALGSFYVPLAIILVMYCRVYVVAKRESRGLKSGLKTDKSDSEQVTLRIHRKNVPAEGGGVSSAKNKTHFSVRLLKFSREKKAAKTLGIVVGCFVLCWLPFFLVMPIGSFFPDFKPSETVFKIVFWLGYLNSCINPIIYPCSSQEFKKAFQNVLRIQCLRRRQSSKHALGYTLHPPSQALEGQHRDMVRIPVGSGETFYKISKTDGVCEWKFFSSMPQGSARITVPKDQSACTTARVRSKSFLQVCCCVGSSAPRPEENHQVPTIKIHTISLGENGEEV

Rattus norvegicus [15] = experiment: The antihypertensive activity as percentage fall in systolic blood pressure in spontaneously hypertensive rats after a period of 3 hr for a dose of 25 mg/kg po; NS=Not significant; assay type: functional, organism-based; parameters: dose 25 mg/kg; conditions: Artery
Method in brief: as §2

Rattus norvegicus [16] = experiment: The antihypertensive activity as percentage fall in systolic blood pressure in spontaneously hypertensive rats after a period of 1 hr for a dose of 25 mg/kg po; assay type: functional, Artery
Method in brief: as §2

Rattus norvegicus [17] = experiment: The antihypertensive activity as percentage fall in systolic blood pressure in spontaneously hypertensive rats after a period of 2 hr for a dose of 25 mg/kg po; NS=Not significant; assay type: functional, organism-based; parameters: dose 25 mg/kg; conditions: Artery
Method in brief: as §2

Rattus norvegicus [18] = experiment: The antihypertensive activity as percentage fall in systolic blood pressure in spontaneously hypertensive rats after a period of 4 hr for a dose of 25 mg/kg po; NS=Not significant; assay type: functional, organism-based; parameters: dose 25 mg/kg; conditions: Artery
Method in brief: as §2

Rattus norvegicus [19] = experiment: The antihypertensive activity as percentage fall in systolic blood pressure in spontaneously hypertensive rats after a period of 4 hr for a dose of 75 mg/kg po; NS=Not significant; assay type: functional, organism-based; parameters: dose 75 mg/kg; conditions: Artery
Method in brief: as §1

Rattus norvegicus [20] = experiment: The antihypertensive activity as percentage fall in systolic blood pressure in spontaneously hypertensive rats after a period of 3 hr for a dose of 75 mg/kg po; NS=Not significant; assay type: functional, organism-based; parameters: dose 75 mg/kg; conditions: Artery
Method in brief: as §1

SMILES | Decrease in blood pressure (Rattus norvegicus [1]) [%] | Decrease in blood pressure (Rattus norvegicus [2]) | Decrease in blood pressure (Rattus norvegicus [3]) [%] | Decrease in blood pressure (Rattus norvegicus [4]) | Decrease in blood pressure (Rattus norvegicus [5]) | Decrease in blood pressure (Rattus norvegicus [6]) | logD [7] | Decrease in blood pressure (Rattus norvegicus [8]) [%] | Decrease in blood pressure (Rattus norvegicus [9]) [%] | Decrease in blood pressure (Rattus norvegicus [10]) [%] | Decrease in blood pressure (Rattus norvegicus [11]) | Decrease in blood pressure (Rattus norvegicus [12]) [%] | pA2 [13] | pA2 [14] | Decrease in blood pressure (Rattus norvegicus [15]) | Decrease in blood pressure (Rattus norvegicus [16]) [%] | Decrease in blood pressure (Rattus norvegicus [17]) | Decrease in blood pressure (Rattus norvegicus [18]) | Decrease in blood pressure (Rattus norvegicus [19]) | Decrease in blood pressure (Rattus norvegicus [20])
CN1CC2(CCN(CCc3c[nH]c4ccccc34)CC2)OC1=O | 8 | inactive | 18 | inactive | inactive | inactive | 1.73 | 23 | 9 | – | – | – | – | – | – | – | – | – | – | –
CCC1NC(=O)OC12CCN(CCc1c[nH]c3ccccc13)CC2 (configuration not stated) | 17 | – | 27 | – | – | – | 1.95 | 23 | 22 | 39 | 27% and 26% | 17 | 6 | 7.6 | – | – | – | – | – | –
CC(C)N1CC2(CCN(CC(O)C3COc4ccccc4O3)CC2)OC1=O (configuration not stated) | – | – | – | – | – | – | 2.05 | – | – | 26 | 20% and 16% | 16 | – | – | inactive | 14 | inactive | inactive | – | –
CC(C)N1CC2(CCN(CCc3c[nH]c4ccccc34)CC2)OC1=O | – | – | 9 | – | – | – | 2.4 | 22 | – | – | – | – | – | – | – | – | – | – | inactive | inactive
